ChEMBL document CHEMBL1138529, “Efficacy, pharmacokinetics, and metabolism of tetrahydroquinoline inhibitors of Plasmodium falciparum protein farnesyltransferase” (Antimicrob Agents Chemother, 2007)
Calls of active or inactive are those of the source.

Assays:
[1] = target: Vasopressin V1a receptor (Homo sapiens) (UniProt P37288); test: Inhibition of vasopressin V1a receptor at 10 uM
Outline: (§1)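 Radioligand displacement at a contract lab across a panel of 50 receptors, ion channels and transporters, single test concentration 10 μM; loss of specific ligand binding reported as percent, with >50% decrease counted as significant.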

[2] = target: B2 bradykinin receptor (Homo sapiens) (UniProt P30411); test: Inhibition of bradykinin B2 receptor at 10 uM; outline: as §1
[3] = Cmax in Sprague-Dawley rat at 50 mg/kg, po; assay type: ADME, organism-based; parameters: dose 50 mg/kg, route oral; settings: in vivo
Outline: (§2)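 50 mg/kg by oral gavage in 3% EtOH-7% Tween 80-90% normal saline to groups of three females (BALB/c mice, 8–10 weeks, tail bleed; Sprague-Dawley rats, 10–12 weeks, saphenous vein). Plasma extracted with acetonitrile/internal standard, LC/MS; means of three animals. Oral elimination half-life depends on absorption rate as well as elimination.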

Plasmodium falciparum [4] = test: Antiplasmodial activity against Plasmodium falciparum by [3H]hypoxanthine uptake; assay type: functional; settings: read-out: ED50 (the source's name)
Outline: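 Asynchronous P. falciparum (3D7 or K1) in RPMI 1640 with 20% heat-inactivated human A+ plasma, 0.5% parasitemia and 0.5% hematocrit; compound serially diluted, top final 5 μM, 48 h at 37°C under 5% CO2/5% O2/90% N2, then [8-3H]hypoxanthine 0.3 μCi added for 24 h.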

Plasmodium falciparum [5] = test: Antiplasmodial activity against chloroquine-resistant Plasmodium falciparum K1 by [3H]hypoxanthine uptake; assay type: functional; settings: read-out: ED50 (the source's name)
Outline: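 Asynchronous cultures at 0.5% parasitemia and 0.5% hematocrit in RPMI 1640 with 20% heat-inactivated human A+ plasma, exposed to serially diluted inhibitor (top final 5 μM, from DMSO stock) under 5% CO2/5% O2/90% N2 at 37°C for 48 h. [3H]hypoxanthine was then added for 24 h and harvested counts were background-subtracted against DMSO-only controls. ED50 came from linear regression, as the mean of duplicates.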

[6] = target: Vasoactive intestinal polypeptide receptor 1 (Homo sapiens) (UniProt P32241); test: Inhibition of VIP1 receptor at 10 uM
Outline: (§3)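 Radioligand displacement screen by a contractor across 50 receptors, ion channels and transporters, test compound at 10 μM; decrease in specific ligand binding expressed as percentage, with >50% decrease taken as significant.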

[7] = Inhibition of Sodium channel site 2 at 10 uM
Outline: (§4)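 Radioligand displacement screen at a 10 μM test concentration, run by a contract lab across a panel of 50 receptors, pharmacologically active ion channels and transporters. The read-out is the decrease in specific radiolabeled ligand binding, expressed as a percentage. A decrease above 50% was considered significant.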

[8] = target: Kappa-type opioid receptor (Homo sapiens) (UniProt P41145); test: Inhibition of kappa opioid receptor at 10 uM; outline: as §1
Rattus norvegicus [9] = test: Toxicity in Plasmodium berghei NK65 infected Sprague-Dawley rat assessed as effect on cholesterol levels at 50 mg/kg, perorally administered every 12 hrs for 3 days; assay type: organism-based; parameters: dose 50 mg/kg, route oral; settings: in vivo, po, in the assay text read “every 8 hrs” for “every 12 hrs”
Outline: (§5)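 Female Sprague-Dawley rats, 10-12 weeks, n = 3 per schedule. Dosed 50 mg/kg by oral gavage every 8 h or every 12 h for 72 h. At the end of dosing, blood was sent to a clinical laboratory for complete blood counts, white cell differentials, electrolytes, glucose, renal function, liver enzymes and cholesterol.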

[10] = Elimination half life in BALB/c mouse at 50 mg/kg, po; assay type: ADME, organism-based; parameters: dose 50 mg/kg, route oral; settings: in vivo, read-out: beta t1/2; outline: as §2
Mus musculus = test: Toxicity in BALB/c mouse at 50 mg/kg, po; assay type: organism-based; parameters: dose 50 mg/kg, route oral; settings: in vivo
[11] = target: Cholecystokinin receptor type A (Homo sapiens) (UniProt P32238); test: Inhibition of CCK1 receptor at 10 uM; outline: as §3
Rattus norvegicus [12] = test: Toxicity in Plasmodium berghei NK65 infected Sprague-Dawley rat assessed as effect on renal function at 50 mg/kg, perorally administered every 12 hrs for 3 days; assay type: organism-based; parameters: dose 50 mg/kg, route oral; settings: in vivo, po, in the assay text read “every 8 hrs” for “every 12 hrs”; outline: as §5
[13] = target: Endothelin-1 receptor (Homo sapiens) (UniProt P25101); test: Inhibition of ETA receptor at 10 uM; outline: as §3
[14] = target: Adenosine A2A receptor (Homo sapiens) (UniProt P29274); test: Inhibition of adenosine A2A receptor at 10 uM
[15] = target: Melatonin receptor type 1A (Homo sapiens) (UniProt P48039); test: Inhibition of melatonin MT1 receptor at 10 uM; outline: as §1
[16] = Cmax in BALB/c mouse at 50 mg/kg, po; assay type: ADME, organism-based; parameters: dose 50 mg/kg, route oral; settings: in vivo; outline: as §2
[17] = Inhibition of Potassium channel at 10 uM; outline: as §4
[18] = target: Alpha-2A adrenergic receptor (Homo sapiens) (UniProt P08913); test: Inhibition of alpha2 adrenergic receptor at 10 uM; outline: as §1
[19] = target: Muscarinic acetylcholine receptor M1 (Homo sapiens) (UniProt P11229); test: Inhibition of muscarinic M1 receptor at 10 uM; outline: as §1
[20] = target: Delta-type opioid receptor (Homo sapiens) (UniProt P41143); test: Inhibition of delta opioid receptor at 10 uM; outline: as §1
[21] = target: Neuropeptide Y receptor type 1 (Homo sapiens) (UniProt P25929); test: Inhibition of neuropeptide Y1 receptor at 10 uM; outline: as §1
[22] = Permeability from apical to basolateral side in human Caco-2 cells; assay type: ADME, cell-based; settings: read-out: permeability
Salmonella typhimurium = test: Genotoxicity in Salmonella enterica serovar Typhimurium TA100 assessed as increase in number of revertants in presence of rat liver S9 fraction by Ames test; assay type: toxicity, organism-based; settings: salmonella enterica subsp. enterica serovar typhimurium
Outline: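 Liquid-culture Ames assay run by a contractor: S. Typhimurium TA98 and TA100 exposed for 96 h in histidine-free medium, with and without rat liver S9, at 5, 10, 50 and 100 μM (plus higher concentrations); growth read spectrophotometrically by pH-indicator colour change. Parallel bacterial cytotoxicity assay at same concentrations.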

[23] = Elimination half life in Sprague-Dawley rat at 50 mg/kg, po; assay type: ADME, organism-based; parameters: dose 50 mg/kg, route oral; settings: in vivo, read-out: beta t1/2; outline: as §2
[24] = target: Sodium-dependent dopamine transporter (Homo sapiens) (UniProt Q01959); test: Inhibition of DAT at 10 uM; outline: as §3
[25] = target: Nociceptin receptor (Homo sapiens) (UniProt P41146); test: Inhibition of ORL1 receptor at 10 uM; outline: as §3
[26] = target: 5-hydroxytryptamine receptor 7 (Homo sapiens) (UniProt P34969); test: Inhibition of 5HT7 receptor at 10 uM; outline: as §3

Endothelin-1 receptor (Homo sapiens), sequence (P25101 whole entry): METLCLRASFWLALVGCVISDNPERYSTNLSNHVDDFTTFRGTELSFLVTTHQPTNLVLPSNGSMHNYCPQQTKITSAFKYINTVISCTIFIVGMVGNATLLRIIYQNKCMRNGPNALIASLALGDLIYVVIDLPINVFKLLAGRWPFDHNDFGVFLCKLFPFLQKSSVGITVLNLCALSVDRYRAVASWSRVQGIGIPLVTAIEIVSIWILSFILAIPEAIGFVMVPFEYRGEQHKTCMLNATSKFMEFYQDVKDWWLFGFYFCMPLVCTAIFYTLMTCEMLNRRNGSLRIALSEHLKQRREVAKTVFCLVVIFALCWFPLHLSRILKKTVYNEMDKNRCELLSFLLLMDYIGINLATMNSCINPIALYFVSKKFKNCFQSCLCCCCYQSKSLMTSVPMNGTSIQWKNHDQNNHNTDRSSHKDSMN
Neuropeptide Y receptor type 1 (Homo sapiens), sequence (P25929 whole entry): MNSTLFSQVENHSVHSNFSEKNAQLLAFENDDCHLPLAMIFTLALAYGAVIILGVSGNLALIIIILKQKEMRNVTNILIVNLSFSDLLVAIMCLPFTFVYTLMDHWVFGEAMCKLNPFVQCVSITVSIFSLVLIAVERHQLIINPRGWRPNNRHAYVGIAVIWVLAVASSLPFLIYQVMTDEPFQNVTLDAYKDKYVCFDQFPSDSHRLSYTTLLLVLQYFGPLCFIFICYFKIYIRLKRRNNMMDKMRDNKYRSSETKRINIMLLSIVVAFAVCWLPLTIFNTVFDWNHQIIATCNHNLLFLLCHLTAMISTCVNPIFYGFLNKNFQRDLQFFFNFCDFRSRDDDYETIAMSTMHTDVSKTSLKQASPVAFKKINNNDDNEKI
Vasopressin V1a receptor (Homo sapiens), sequence (P37288 whole entry, looked up): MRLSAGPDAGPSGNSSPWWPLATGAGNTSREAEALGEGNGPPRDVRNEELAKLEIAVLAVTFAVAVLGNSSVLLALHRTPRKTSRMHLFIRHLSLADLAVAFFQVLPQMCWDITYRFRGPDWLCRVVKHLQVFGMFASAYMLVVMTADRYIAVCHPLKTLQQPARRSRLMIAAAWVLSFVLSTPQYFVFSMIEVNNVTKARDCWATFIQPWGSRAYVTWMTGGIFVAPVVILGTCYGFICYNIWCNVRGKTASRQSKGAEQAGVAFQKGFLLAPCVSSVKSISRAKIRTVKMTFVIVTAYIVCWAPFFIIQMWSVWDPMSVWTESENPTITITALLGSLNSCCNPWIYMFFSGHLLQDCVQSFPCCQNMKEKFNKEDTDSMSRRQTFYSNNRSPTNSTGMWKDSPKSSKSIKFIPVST
Delta-type opioid receptor (Homo sapiens), sequence (P41143 whole entry): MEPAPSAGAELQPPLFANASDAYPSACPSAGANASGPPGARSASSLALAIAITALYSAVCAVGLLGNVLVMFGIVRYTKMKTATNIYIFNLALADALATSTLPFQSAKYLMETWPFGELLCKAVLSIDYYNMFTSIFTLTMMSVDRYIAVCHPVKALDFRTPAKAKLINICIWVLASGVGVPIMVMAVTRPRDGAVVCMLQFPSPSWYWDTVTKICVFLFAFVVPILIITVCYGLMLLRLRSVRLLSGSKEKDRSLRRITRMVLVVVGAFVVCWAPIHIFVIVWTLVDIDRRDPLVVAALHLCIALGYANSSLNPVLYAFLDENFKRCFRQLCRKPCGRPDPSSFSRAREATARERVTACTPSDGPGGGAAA
B2 bradykinin receptor (Homo sapiens), sequence (P30411 whole entry): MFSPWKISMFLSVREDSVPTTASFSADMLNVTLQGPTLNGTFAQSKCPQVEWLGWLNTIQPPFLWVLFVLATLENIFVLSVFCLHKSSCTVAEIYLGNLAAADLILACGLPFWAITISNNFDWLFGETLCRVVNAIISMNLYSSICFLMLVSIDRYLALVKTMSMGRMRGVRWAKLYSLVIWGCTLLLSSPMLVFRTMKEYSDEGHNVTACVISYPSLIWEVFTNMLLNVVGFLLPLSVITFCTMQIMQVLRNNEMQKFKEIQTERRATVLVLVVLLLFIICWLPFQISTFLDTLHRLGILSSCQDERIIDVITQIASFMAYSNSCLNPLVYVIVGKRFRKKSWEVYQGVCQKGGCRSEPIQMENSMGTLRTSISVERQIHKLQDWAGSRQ
Alpha-2A adrenergic receptor (Homo sapiens), sequence (P08913 whole entry): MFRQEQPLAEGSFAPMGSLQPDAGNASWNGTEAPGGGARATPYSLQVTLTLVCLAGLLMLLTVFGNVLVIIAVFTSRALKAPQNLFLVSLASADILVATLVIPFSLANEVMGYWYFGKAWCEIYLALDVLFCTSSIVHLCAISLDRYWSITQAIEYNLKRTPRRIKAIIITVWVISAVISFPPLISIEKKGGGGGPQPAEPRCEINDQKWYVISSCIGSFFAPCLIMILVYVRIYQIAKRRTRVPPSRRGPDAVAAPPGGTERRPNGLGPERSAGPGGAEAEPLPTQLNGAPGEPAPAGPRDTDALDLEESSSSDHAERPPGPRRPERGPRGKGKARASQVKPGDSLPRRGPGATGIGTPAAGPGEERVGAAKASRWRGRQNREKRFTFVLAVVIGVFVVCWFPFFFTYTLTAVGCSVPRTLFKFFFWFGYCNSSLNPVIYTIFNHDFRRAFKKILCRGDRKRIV
Vasoactive intestinal polypeptide receptor 1 (Homo sapiens), sequence (P32241 whole entry): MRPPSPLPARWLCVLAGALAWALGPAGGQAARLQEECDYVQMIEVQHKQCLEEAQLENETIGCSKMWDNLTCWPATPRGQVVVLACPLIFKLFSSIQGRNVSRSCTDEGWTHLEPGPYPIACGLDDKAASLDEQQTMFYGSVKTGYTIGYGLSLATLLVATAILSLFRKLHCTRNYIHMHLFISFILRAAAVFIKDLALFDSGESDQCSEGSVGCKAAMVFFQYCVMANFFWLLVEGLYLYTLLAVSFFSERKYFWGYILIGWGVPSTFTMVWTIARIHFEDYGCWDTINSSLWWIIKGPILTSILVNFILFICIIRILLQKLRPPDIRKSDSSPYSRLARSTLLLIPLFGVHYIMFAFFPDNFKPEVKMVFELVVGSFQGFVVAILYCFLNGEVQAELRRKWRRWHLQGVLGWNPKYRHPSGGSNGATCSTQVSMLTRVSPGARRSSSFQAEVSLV
Sodium-dependent dopamine transporter (Homo sapiens), sequence (Q01959 whole entry): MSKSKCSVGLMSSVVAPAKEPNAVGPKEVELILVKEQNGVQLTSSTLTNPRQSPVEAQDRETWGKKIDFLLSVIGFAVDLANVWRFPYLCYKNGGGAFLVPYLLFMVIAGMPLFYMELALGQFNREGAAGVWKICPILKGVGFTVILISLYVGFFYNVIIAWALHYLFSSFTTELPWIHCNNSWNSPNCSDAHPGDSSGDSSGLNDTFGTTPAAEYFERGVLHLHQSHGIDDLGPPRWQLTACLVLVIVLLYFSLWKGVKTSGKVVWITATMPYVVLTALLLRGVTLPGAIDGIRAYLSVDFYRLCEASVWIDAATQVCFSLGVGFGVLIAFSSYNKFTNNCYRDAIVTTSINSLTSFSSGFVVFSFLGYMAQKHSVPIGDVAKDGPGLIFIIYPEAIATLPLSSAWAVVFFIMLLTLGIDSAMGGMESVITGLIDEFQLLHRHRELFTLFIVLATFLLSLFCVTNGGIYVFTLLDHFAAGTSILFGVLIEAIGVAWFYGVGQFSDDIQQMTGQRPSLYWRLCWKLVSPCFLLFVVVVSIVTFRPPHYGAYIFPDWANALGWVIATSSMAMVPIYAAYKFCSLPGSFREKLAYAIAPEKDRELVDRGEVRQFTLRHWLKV
Melatonin receptor type 1A (Homo sapiens), sequence (P48039 whole entry): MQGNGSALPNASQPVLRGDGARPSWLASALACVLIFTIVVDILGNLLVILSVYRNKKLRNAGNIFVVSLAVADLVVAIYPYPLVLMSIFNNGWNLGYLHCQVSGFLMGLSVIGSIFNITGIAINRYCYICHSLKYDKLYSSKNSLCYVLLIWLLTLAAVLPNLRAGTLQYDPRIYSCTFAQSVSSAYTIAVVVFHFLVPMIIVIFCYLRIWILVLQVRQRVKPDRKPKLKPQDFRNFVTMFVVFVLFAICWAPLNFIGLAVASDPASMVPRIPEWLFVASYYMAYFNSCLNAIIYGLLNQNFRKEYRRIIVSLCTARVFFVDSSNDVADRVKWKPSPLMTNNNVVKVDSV
Nociceptin receptor (Homo sapiens), sequence (P41146 whole entry): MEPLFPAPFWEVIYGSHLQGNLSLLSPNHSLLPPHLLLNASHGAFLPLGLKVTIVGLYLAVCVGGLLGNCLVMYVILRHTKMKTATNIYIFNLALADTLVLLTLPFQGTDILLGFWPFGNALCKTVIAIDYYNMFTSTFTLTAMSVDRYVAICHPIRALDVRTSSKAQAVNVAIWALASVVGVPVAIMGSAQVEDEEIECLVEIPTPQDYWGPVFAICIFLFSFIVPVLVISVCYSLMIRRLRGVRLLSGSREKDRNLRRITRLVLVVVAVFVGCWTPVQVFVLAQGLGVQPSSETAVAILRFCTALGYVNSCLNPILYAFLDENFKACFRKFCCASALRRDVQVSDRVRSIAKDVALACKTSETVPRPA
Cholecystokinin receptor type A (Homo sapiens), sequence (P32238 whole entry): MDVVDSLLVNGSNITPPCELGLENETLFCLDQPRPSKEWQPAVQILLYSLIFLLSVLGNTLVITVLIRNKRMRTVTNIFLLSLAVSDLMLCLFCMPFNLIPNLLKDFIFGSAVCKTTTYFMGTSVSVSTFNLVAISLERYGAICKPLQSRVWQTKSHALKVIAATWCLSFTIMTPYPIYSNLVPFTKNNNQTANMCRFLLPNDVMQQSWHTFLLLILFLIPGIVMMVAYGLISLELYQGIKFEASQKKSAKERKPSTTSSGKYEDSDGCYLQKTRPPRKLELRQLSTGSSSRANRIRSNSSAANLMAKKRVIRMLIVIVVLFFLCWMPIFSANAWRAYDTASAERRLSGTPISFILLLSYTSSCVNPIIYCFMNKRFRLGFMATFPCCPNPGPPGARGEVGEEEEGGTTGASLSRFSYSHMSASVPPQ

COC(=O)N1CCC(CN(C2Cc3cc(C#N)ccc3N(Cc3cncn3C)C2)S(=O)(=O)c2ccccn2)CC1 (stereo not drawn)
inhibition [1]: 81%
inhibition [2]: inactive
Cmax [3]: 4.5 µM
EC50 (Plasmodium falciparum [4]): 18 nM
EC50 (Plasmodium falciparum [5]): 15 nM
inhibition [6]: inactive
inhibition [7]: inactive
inhibition [8]: inactive
Activity (Rattus norvegicus [9]): Non-toxic
half-life [10]: 18 min
Activity (Mus musculus): Non-toxic
inhibition [11]: inactive
Activity (Rattus norvegicus [12]): Non-toxic
inhibition [13]: inactive
inhibition [14]: inactive
inhibition [15]: inactive
Cmax [16]: 4.2 µM
inhibition [17]: inactive
inhibition [18]: inactive
inhibition [19]: 64%
inhibition [20]: inactive
inhibition [21]: inactive
Papp A→B [22]: 1.1 ×10⁻⁶ cm/s
Activity (Salmonella typhimurium): Non-toxic
half-life [23]: 41 min
inhibition [24]: inactive
inhibition [25]: inactive
inhibition [26]: inactive
